Measured values published in ChEMBL document CHEMBL2321659, “Design, synthesis, and biological evaluation of indenoisoquinoline rexinoids with chemopreventive potential” (J Med Chem, 2013).
Active and inactive are the calls of the source. No cut-off for these calls is given here.

Tests used:
[1] = target: T1, Retinoic acid receptor RXR-alpha (Homo sapiens) (UniProt P19793); experiment: Activation of human RXRalpha activity expressed in COS1 cells assessed as induction ratio at 50 uM after 12 hrs by RXRE-luciferase reporter gene assay relative to untreated control; assay type: cell-based; conditions: COS-1
T1 sequence (whole entry): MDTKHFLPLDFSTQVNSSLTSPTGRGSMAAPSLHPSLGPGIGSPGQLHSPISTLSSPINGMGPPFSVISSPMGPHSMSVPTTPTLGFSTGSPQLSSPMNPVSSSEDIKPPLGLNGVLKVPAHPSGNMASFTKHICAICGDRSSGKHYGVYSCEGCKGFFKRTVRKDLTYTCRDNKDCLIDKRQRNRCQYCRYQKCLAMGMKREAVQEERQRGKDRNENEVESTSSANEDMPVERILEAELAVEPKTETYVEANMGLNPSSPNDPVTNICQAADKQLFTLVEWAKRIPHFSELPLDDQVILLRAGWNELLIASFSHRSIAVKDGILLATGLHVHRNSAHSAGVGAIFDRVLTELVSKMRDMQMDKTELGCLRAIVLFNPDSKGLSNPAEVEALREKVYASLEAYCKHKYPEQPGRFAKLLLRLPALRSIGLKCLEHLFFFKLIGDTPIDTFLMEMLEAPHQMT
In short: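 COS-1 cells transiently co-transfected per well with 100 ng RXRE-firefly luciferase reporter, 50 ng human RXRα expression vector and 3 ng Renilla luciferase vector using Lipofectamine 2000 for 24 h, then exposed to compound for a further 12 h. Dual-luciferase read-out. Induction ratio taken at 50 µM test concentration.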

[2] = Cytotoxicity against African green monkey COS1 cells assessed as cell survival; assay type: cell-based; set-up: concentration or dose not given beside the values; conditions: chlorocebus aethiops, COS-1 cells; read-out: Activity
[3] = target: T2, Retinoic acid receptor RXR-alpha (Homo sapiens, UniProt P19793); experiment: Activation of human RXRalpha activity expressed in COS1 cells after 12 hrs by RXRE-luciferase reporter gene assay; assay type: cell-based, COS-1
T2 sequence (P19793 whole entry): T1 sequence (whole entry)

[4] = target: T3, Vitamin D3 receptor (Homo sapiens) (UniProt P11473); experiment: Binding affinity to VDR (unknown origin) after 30 mins by ultrafiltration LC-MS/MS analysis relative to 6-(6-aminohexyl)-5H-indeno[1,2-c]isoquinoline-5,11(6H)-dione; set-up: Activity: concentration or dose not given beside the values
T3 sequence (whole entry): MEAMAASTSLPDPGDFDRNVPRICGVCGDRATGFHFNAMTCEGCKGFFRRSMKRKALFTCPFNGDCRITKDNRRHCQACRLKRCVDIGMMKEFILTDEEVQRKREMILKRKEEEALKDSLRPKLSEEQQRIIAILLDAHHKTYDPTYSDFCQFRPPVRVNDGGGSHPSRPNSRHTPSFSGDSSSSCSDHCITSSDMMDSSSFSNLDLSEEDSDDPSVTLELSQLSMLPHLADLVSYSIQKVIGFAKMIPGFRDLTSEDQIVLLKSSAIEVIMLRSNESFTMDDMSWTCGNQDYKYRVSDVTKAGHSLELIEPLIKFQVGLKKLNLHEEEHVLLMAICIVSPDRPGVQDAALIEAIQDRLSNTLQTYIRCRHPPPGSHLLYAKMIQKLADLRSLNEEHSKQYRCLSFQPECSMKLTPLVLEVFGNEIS
In short: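 Recombinant VDR incubated with ligand in 20 µL for 30 min at 37 °C in the dark with shaking. Then ultrafiltration at 4 °C and rinses with cold 50 mM ammonium acetate/0.1 mM NaCl pH 8.0. Bound ligand released with methanol containing genistein, dried under N2 and quantified by LC-MS. Controls were boiled hVDR or no protein.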

[5] = target: T1, Retinoic acid receptor RXR-alpha (Homo sapiens); experiment: Binding affinity to RXRalpha (unknown origin) at 10 uM after 2 hrs by ultrafiltration LC-MS/MS analysis relative to control
In short: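 Purified RXRα (10 µM stock in 50 mM Tris-HCl pH 7.5, 50 mM KCl, 1 mM EDTA) incubated with ligand (final 10 µM, DMSO) for 2 h at room temperature. Then 10 kDa ultrafiltration at 4 °C, three ammonium acetate pH 7.5 washes, release with 90% methanol, UHPLC-MS/MS (SRM). Binding ratio is peak area versus denatured-RXRα (60–70 °C, 15 min) control.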

HL-60 [6] = experiment: Cell cycle arrest in human HL60 cells assessed as accumulation at subG1 phase at 13 nM relative to control; assay type: functional
HL-60 [7] = experiment: Cytotoxicity against human HL60 cells assessed as inhibition of cell proliferation after 96 hrs; assay type: functional, cell-based; conditions: HL-60, 96 h
HL-60 [8] = experiment: Cell cycle arrest in human HL60 cells assessed as accumulation at subG1 phase at 250 nM relative to control; assay type: functional
[9] = target: T3, Vitamin D3 receptor (Homo sapiens); experiment: Binding affinity to VDR (unknown origin) assessed as inhibition of curcumin binding after 30 mins by ultrafiltration LC-MS/MS analysis

For `NCCCn1c2c(c3ccc(NCC(=O)O)cc3c1=O)C(=O)c1ccccc1-2`, the Ratio [1] was over 1, the viability [2] was 61.2% and the EC50 [3] was 8.4 µM.

For `NCCCn1c2c(c3ccc(N)cc3c1=O)Cc1ccccc1-2`, the Ratio [1] was over 1, the Activity [4] was 15.1% and the fold change (FC) [4] was 0.151. It also gave a viability [2] of 49.3% and an EC50 [3] of 10 µM.

In the case of `NCCCCn1c2c(c3ccccc3c1=O)C(=O)c1ccccc1-2`, the Ratio [1] is reported as 9.9, the Activity [4] is reported as 35.3% and the fold change (FC) [4] is reported as 0.353. For the same compound, the viability [2] was 53.8% and the EC50 [3] was 11.3 µM.

Work on `COC(=O)/C=C/c1ccc2c3c(n(CCCN)c(=O)c2c1)-c1ccccc1C3=O` yielded a Ratio [1] of under 1 and a viability [2] of 90.4%.

Compound `CC(=O)Nc1ccc2c3c(n(CCCN)c(=O)c2c1)-c1ccccc1C3=O` has a viability [2] of 69.2% and an EC50 [3] of over 34.7 µM.

`CNCCCn1c2c(c3ccccc3c1=O)C(=O)c1ccccc1-2` gave a fold change (FC) [5] of 7.6, a Ratio [1] of over 1 and a viability [2] of 51.2%. For the same compound, the EC50 [3] was 9.22 µM.

With `NCCCn1c2c(c3ccccc3c1=O)C(=O)c1ccccc1-2` the Ratio [1] was 11.4, the Activity [4] was 42.7% and the fold change (FC) [4] was 0.427. For the same compound, the viability [2] was 50.8% and the EC50 [3] was 8.66 µM.

With `CN(C)CCCn1c2c(c3ccc(C#N)cc3c1=O)C(=O)c1ccccc1-2` the Ratio [1] was over 1, the viability [2] was 54.8% and the EC50 [3] was over 20.7 µM.

Compound `CN(C)CCCn1c2c(c3ccc(Br)cc3c1=O)C(=O)c1ccccc1-2` has a Ratio [1] of over 1, a viability [2] of 48.5% and an EC50 [3] of 18.4 µM.

Compound `O=C1c2ccccc2-c2c1c1ccc(Br)cc1c(=O)n2CCCN1CCOCC1` has a Ratio [1] of under 1 and a viability [2] of 100%.

In the case of `CN(C)CCCn1c2c(c3ccc(N)cc3c1=O)C(=O)c1ccccc1-2`, the fold change (FC) [5] is reported as 2.5, the Ratio [1] is reported as over 1 and the Activity [4] is reported as 21.4%. The fold change (FC) [4] was 0.214, the viability [2] was 53.7% and the EC50 [3] was 7 µM.

For `CNCCCn1c2c(c3ccc(Br)cc3c1=O)C(=O)c1ccccc1-2`, the Ratio [1] was over 1, the viability [2] was 31.3% and the EC50 [3] was 10.7 µM.

In the case of `NCCCn1c2c(c3ccc(N)cc3c1=O)C(=O)c1ccccc1-2`, the Activity (HL-60 [6]) is reported as 4.5%, the IC50 (HL-60 [7]) is reported as 0.092 µM and the Activity (HL-60 [8]) is reported as 28.7%. For the same compound, the inhibition [9] was “inactive”, the viability [2] was 52.1% and the EC50 [3] was 4.4 µM.

Compound `CN(C)CCCn1c2c(c3ccccc3c1=O)C(=O)c1ccccc1-2` has a fold change (FC) [5] of 2.6, a Ratio [1] of over 1 and a viability [2] of 52.5%. For the same compound, the EC50 [3] was 9.6 µM.

With `NCCCCCn1c2c(c3ccccc3c1=O)C(=O)c1ccccc1-2` the Ratio [1] was 4.9, the Activity [4] was 83.8% and the fold change (FC) [4] was 0.838. For the same compound, the viability [2] was 40.7% and the EC50 [3] was 12.2 µM.

In the case of `CCOC(=O)CNc1ccc2c3c(n(CCCN)c(=O)c2c1)-c1ccccc1C3=O`, the Activity [5] is reported as “inactive”, the Ratio [1] is reported as under 1 and the Activity [4] is reported as 1.62%. It also gave a fold change (FC) [4] of 0.0162 and a viability [2] of 22.2%.

With `CN(C)CCCn1c2c(c3ccc([N+](=O)[O-])cc3c1=O)C(=O)c1ccccc1-2` the Ratio [1] was under 1 and the viability [2] was 83.7%.

Work on `COC(=O)CC(=O)Nc1ccc2c3c(n(CCCN)c(=O)c2c1)-c1ccccc1C3=O` yielded a fold change (FC) [5] of 1.7, a Ratio [1] of over 1 and a viability [2] of 85%. For the same compound, the EC50 [3] was over 44.5 µM.

For `COC(=O)c1ccc2c3c(n(CCCN(C)C)c(=O)c2c1)-c1ccccc1C3=O`, the Ratio [1] was over 1, the viability [2] was 21.7% and the EC50 [3] was 19.5 µM.

Work on `COc1ccc2c(c1)C(=O)c1c-2n(CCCN)c(=O)c2ccccc12` yielded a Ratio [1] of over 1, a viability [2] of 46.8% and an EC50 [3] of 4.84 µM.

Compound `NCCCCCCn1c2c(c3ccccc3c1=O)C(=O)c1ccccc1-2` has a Ratio [1] of 6.7, an Activity [4] of 100% and a fold change (FC) [4] of 1. For the same compound, the viability [2] was 24.9% and the EC50 [3] was 16.4 µM.

Compound `NCCn1c2c(c3ccccc3c1=O)C(=O)c1ccccc1-2` has a Ratio [1] of 8.2, a viability [2] of 30.7% and an EC50 [3] of 15.9 µM.
